Results as given in ChEMBL document CHEMBL1124735, “Dehydrogenase binding by tiazofurin anabolites” (J Med Chem, 1990).

How the values were obtained:
[1] = target: T1, Malate dehydrogenase, cytoplasmic (Sus scrofa, UniProt P11708); assay: In vitro inhibitory activity against pig heart cytoplasmic malate dehydrogenase (MDH)
T1 sequence (P11708 whole entry): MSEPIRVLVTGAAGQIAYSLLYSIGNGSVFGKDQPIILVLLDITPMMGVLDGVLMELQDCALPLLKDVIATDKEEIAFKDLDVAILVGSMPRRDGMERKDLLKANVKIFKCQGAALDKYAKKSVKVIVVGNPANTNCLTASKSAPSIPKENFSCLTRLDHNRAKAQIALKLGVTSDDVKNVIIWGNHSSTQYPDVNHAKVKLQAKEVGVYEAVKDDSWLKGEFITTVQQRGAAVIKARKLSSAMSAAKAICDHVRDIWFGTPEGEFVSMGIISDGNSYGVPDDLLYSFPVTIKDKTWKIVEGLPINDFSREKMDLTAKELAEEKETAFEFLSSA
Outline: (§1)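 Pig heart enzymes (cytoplasmic MDH or LDH, from ammonium sulfate suspension) assayed in 0.05 M Tris HCl pH 9.0, with NAD as substrate; rates from NADH appearance by A340 (ε 6.22 mM⁻¹cm⁻¹) or fluorescence calibrated against NADH standards. Run at least in duplicate; kinetic constants from Lineweaver-Burk plots by linear regression.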

[2] = target: T2, Alcohol dehydrogenase (Equus caballus, UniProt P00327+P00328); assay: In vitro inhibitory activity against horse liver Alcohol dehydrogenase (ADH)
[3] = target: Glutamate dehydrogenase 1, mitochondrial (Bos taurus, UniProt P00366); assay: In vitro inhibitory activity against bovine liver glutamate dehydrogenase (GDH)
Sequence of Glutamate dehydrogenase 1, mitochondrial (P00366 whole entry): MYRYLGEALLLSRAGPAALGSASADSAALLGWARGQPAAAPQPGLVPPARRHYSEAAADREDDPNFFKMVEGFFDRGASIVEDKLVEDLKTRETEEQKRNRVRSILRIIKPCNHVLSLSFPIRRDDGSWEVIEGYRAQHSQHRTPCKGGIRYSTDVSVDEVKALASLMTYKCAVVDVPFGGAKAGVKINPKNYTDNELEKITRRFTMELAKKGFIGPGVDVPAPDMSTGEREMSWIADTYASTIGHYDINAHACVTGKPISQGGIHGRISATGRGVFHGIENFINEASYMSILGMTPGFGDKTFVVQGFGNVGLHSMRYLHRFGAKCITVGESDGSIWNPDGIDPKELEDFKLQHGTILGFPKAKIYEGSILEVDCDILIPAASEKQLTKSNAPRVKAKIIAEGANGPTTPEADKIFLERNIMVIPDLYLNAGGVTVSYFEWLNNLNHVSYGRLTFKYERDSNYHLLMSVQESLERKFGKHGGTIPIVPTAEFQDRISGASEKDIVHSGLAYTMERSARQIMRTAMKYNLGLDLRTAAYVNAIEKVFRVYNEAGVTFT

[4] = target: L-lactate dehydrogenase B chain (Sus scrofa, UniProt P00336); assay: In vitro inhibitory activity against pig heart lactate dehydrogenase (LDH); outline: as §1
Sequence of L-lactate dehydrogenase B chain (P00336 whole entry): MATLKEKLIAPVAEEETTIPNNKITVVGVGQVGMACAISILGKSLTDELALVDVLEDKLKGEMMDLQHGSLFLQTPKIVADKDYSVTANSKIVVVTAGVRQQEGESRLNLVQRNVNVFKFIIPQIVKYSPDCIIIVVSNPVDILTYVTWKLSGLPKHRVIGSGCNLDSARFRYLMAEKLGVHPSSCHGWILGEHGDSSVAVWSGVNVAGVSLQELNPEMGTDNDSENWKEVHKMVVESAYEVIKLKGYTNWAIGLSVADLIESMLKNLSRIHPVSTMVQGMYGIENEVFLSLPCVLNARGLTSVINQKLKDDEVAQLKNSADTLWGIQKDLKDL

[5] = target: T2, Alcohol dehydrogenase; assay: Dissociation constant from Alcohol dehydrogenase; type: protein assay
[6] = target: T2, Alcohol dehydrogenase; assay: In vitro inhibitory activity against horse liver Alcohol dehydrogenase

Ki [1] [µM]	Ki [2] [µM]	Ki [3] [µM]	Ki [4] [µM]	Kd [5] [µM]	Ki [6] [µM]	Structure (SMILES)
36.3	26.5	4.5	25.2	27	–	NC(=O)c1csc([C@H]2O[C@@H](COP(=O)(O)OP(=O)(O)OC[C@H]3O[C@@H](n4cnc5c(N)ncnc54)[C@H](O)[C@@H]3O)[C@H](O)[C@@H]2O)n1
–	–	65.2	–	–	105	NC(=O)c1csc([C@@H]2O[C@H](COP(=O)(O)O)[C@@H](O)[C@H]2O)n1
–	–	> 10000	–	–	> 10000	NC(=O)c1ccc[n+]([C@@H]2O[C@H](COP(=O)([O-])O)[C@@H](O)[C@H]2O)c1 [BETANMN]
–	–	> 10000	–	–	> 10000	NC(=O)c1csc([C@@H]2O[C@H](CO)[C@@H](O)[C@H]2O)n1 [TIAZOFURIN]
